System: MS2 coat protein
Experiment: apparent Kd, MS2 coat protein; higher = weaker binding; RNA-MaP array; FMN 200 µM where present
Summary of the method: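 Two titrations, one without ligand and one with constant ligand, were run with SNAP-549-labelled MS2 coat protein from 0.7 or 1.5 nM, doubling to 3 µM. The targets were designs transcribed by stalled E. coli RNA polymerase on Illumina sequencing-chip clusters, in 100 mM Tris-HCl pH 7.5, 80 mM KCl, 4 mM MgCl2, BSA, DTT, yeast tRNA and Tween-20. The apparent Kd is the median of filtered per-cluster binding-curve fits, with green signal normalised to red-channel RNA signal and control-cluster median Fmax.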

[1] = designed as: OFF switch for flavin mononucleotide, no ligand
[2] = ligand present: flavin mononucleotide, designed as: OFF switch for flavin mononucleotide
[3] = designed as: ON switch for flavin mononucleotide, no ligand
[4] = ligand present: flavin mononucleotide, designed as: ON switch for flavin mononucleotide

| Sequence | apparent Kd [1] [nM] | apparent Kd [2] [nM] | apparent Kd [3] [nM] | apparent Kd [4] [nM] |
| --- | --- | --- | --- | --- |
| CGGAUGUGAGGAUAUACAUGAGGAUCACCCAUGUGUGCCAGCUAGAUGACUGGCACUUGUAGAAGGCACGUCUG | 11.3 | 21.7 |  |  |
| UAUUCUAGAUAGGAUAUACUUUUUUUUUUUUUCGUAGAAGGAUCUACAUGAGGAUCACCCAUGUUUUCAGCAGU | 44.5 | 38.4 |  |  |
| UAAAUUUUGUAAGGAUAUACACGAGAUUCAAGUGUAGAAGGUACUUACAUGAGGAUCACCCAUGUAUACAUGGAUACUAGAUAU |  |  | 209 | 103 |
| GUCAUGUUAGGAUAUCUGGCAUGUGACUUCGGUCACUGUCCAGAGAAGGAACAUGAGGAUCACCCAUGUUGGAC | 75.1 | 57.1 |  |  |
| GUUAGUUAAGGAUAUACUGGGAGCUGCGGCGUCUCGCCGCAACAUGAGGAUCACCCAUGUAGAAGGUGGCCAUU | 765 | 425 |  |  |
| GAGGCCCAGGAAGGUAGAAUGAGCAGAAGGCAACGAAGCGUGAUCGACAUGAGGAUCACCCAUGUUGAGGAUAUGCGCCUCCAC | 63.1 | 178 |  |  |
| UGGGUGGUCCGAGGAUAUGUCACAUGAGGAUCACCCAUGUAAAACCAAGAGACAGAAGGCGGACAUAGACGCCCAAUUGCGCUC |  |  | 30.7 | 5.03 |
| AAAUAGCGAGGAUAUACAUGAGGAUCACCCAUGUGGACUGAUGUAGCAUGUUUCAGUGGUAGAAGGUGCUCAAA | 112 | 100 |  |  |
| CGCACUGAUAGAGGAUAUGUUUUACAUGAGGAUCACCCAUGUGUACAAGGAUCAAUAUAUUAGUAACAGAAGGCUAUUUGUGCG | 21.7 | 19.1 |  |  |
| GGUGGUGUCCGAGGAUAUCGUUAGGCGUUGUUGCGAGAAGGCGGACAUGAGGAUCACCCAUGUUUGAUAAAAGAGGAGGUUGUG | 86.1 | 130 |  |  |
| UUAAAUCAUGUAGGAUAUGCAUGGCGAAGCUACGCAGAAGGACAUGAGGAUCACCCAUGUUCUAGCUACCGGAUACGGUGGCAA | 21.5 | 87.4 |  |  |
| AACGACUUAGGAUAUACAUGAGGAUCACCCAUGUUCAAAUCGUGGGUCAGGUGAGAAGGUAGAAGGAAGUCACU | 33.6 | 93.7 |  |  |
| AAUUCACAUGAGGAUCACCCAUGUCAGGAUAUGGUUUCACGUGUUUCGGUGCGUGAGGCCAGAAGGGACAGCUA | 58.4 | 87 |  |  |
| AGCGCUACGGAAUCAAGGGCAGGCAGAAGGAGCACAUGAGGAUCACCCAUGUGAUCCAGGGAUGGCUAGGAUAUGCGCGCCACG | 26.4 | 26.5 |  |  |
| GCAUGUAAGCAGAAGGGCAGAUAUUUUGAUACUGCAGGAUAUGCAGAAUCAUAUCCACAUGAUAACAUGAGGAUCACCCAUGUA | 32.3 | 29 |  |  |
| GGCGGUCGGGAGGAUAUUCGGGCUGUUUGGCUUGGAGAAGGCUCGACAUGAGGAUCACCCAUGUAAGUGUUCUU | 376 | 406 |  |  |
| UUGAGGUCAGGAUAUGCAUGGCGGGACUUGCGUCGUGGCGUGGAGAAGGGACAUGAGGAUCACCCAUGUGGAGG | 129 | 94.9 |  |  |
| AGCUAGUCAGGAUAUGCGAACAUGUCAAAAGACGUGAAGGGACAUGAGGAUCACCCAUGUAGAAGGGACUAGCA | 31.8 | 35.9 |  |  |
| AAUAUGAGCUGGAAUAUAAACCUCACAUGAGGAUCACCCAUGUAGGAUAUCAGCACGAUAAGUGCUGAGAAGGACAACCAGCUC | 15.1 | 17.1 |  |  |
| UGGAUGGUAUGAGGAUAUGCGCGUGAAACGCGCGCAGAAGGCAUGUCAAUAGACAUGAGGAUCACCCAUGUACUAUCCAUCCAA |  |  | 114 | 9.65 |
| UCUAUAUAGAUUCAUCAAUACAGUAAGGAUAUGAGAUACAUGAGGAUCACCCAUGUGCAUGUGGAUUAGAAGGUACAAUUAACU | 60 | 46.3 |  |  |
| GCCUUAUCUGUCAGGAUAUACAAUAAUUUUUUUUUGUAGAAGGGACAUGAGGAUCACCCAUGUACAUUACAUUG | 40 | 201 |  |  |
| AUAUUGUGAGGAUAUGAACUUAGUAUCGAAAGAUACUAUGUUCAGAAGGCACAUGAGGAUCACCCAUGUUUCUC | 81.7 | 569 |  |  |

— the EternaBench riboswitch data
